The species entered for this experiment is Homo sapiens. The experiment in a line: Bronchorelaxing effect on LTD4-contracted small human lung airways assessed as remaining contraction at 10 uM after 1.5 hrs relative to control. Type of experiment: functional. In outline:
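Human small airways (0.5–1.5 mm diameter) from lung cancer patients, in vitro. Each preparation contracted with 10 nM LTD4 untreated, then again after 1.5 h exposure to 10 µM test compound. Value is the percent of the full LTD4 contraction that remains, given as arithmetic mean ± SEM with n in parentheses.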

On to `Nc1ccc2c(c1)CCN(C(=S)NCCc1ccc(Cl)cc1)C2`, for which the Activity was 62%. Regarding `Oc1cc2c(cc1Cl)CN(C(=S)NCCc1ccc(Cl)cc1)CCC2`, the Activity amounted to 49%.

Turning to `Oc1c(O)c(Cl)c2c(c1Cl)CCN(C(=S)NCCc1ccc(Cl)cc1)C2`, the Activity was 14%. For `CC1c2c(Cl)c(O)c(O)c(Cl)c2CCN1C(=S)NCCc1ccc(Cl)cc1` (stereo unspecified) the value was 48%. Turning to `Oc1cc2c(c(Cl)c1O)CCN(C(=S)NCCc1ccc(Cl)cc1)C2`, the Activity came out at 40%. For the compound `Oc1cc2c(cc1Cl)CCCN(C(=S)NCCc1ccc(Cl)cc1)C2`, the Activity worked out at 56%. For `Oc1ccc2c(c1Cl)CCN(C(=S)NCCc1ccc(Cl)cc1)C2` the value was 69%; for `Oc1c(Cl)cc2c(c1Cl)CN(C(=S)NCCc1ccc(Cl)cc1)CC2`, 57%. With `Oc1c(O)c(Cl)c2c(c1Cl)CCCN(C(=S)NCCc1ccc(Cl)cc1)C2`, the Activity was determined as 38%. For `Oc1c(O)c(Cl)c2c(c1Cl)CCN(C(=S)NCCc1ccc(Cl)cc1)CC2` the value was 29%. Regarding `S=C(NCCc1ccc(Cl)cc1)N1CCc2ccccc2C1`, the Activity worked out at 83%.

Regarding `Oc1cc2c(c(Cl)c1O)CN(C(=S)NCCc1ccc(Cl)cc1)CCC2`, the Activity worked out at 63%.

With `Oc1cc2c(cc1Cl)CN(C(=S)NCCc1ccc(Cl)cc1)CC2`, the Activity was determined as 73%. To `Oc1ccc2c(c1Cl)CCCN(C(=S)NCCc1ccc(Cl)cc1)C2` belongs 67%. For `COC(=O)c1cc2c(cc1C(=O)OC)CN(C(=S)NCCc1ccc(Cl)cc1)CC2` the value was 87%; for `CS(=O)(=O)Nc1ccc2c(c1)CN(C(=S)NCCc1ccc(Cl)cc1)CC2`, 72%. To `Oc1c(Cl)cc2c(c1Cl)CCN(C(=S)NCCc1ccc(Cl)cc1)C2` belongs 55%; to `Oc1cc2c(cc1Cl)CCN(C(=S)NCCc1ccc(Cl)cc1)C2`, 69%. As to `Oc1cc2c(c(Cl)c1O)CN(C(=S)NCCc1ccc(Cl)cc1)C2`, the Activity is 65%. Take `N#Cc1cc2c(cc1C#N)CN(C(=S)NCCc1ccc(Cl)cc1)CC2`: the Activity came to 84%. In the case of `Oc1cc2c(c(Cl)c1O)CN(C(=S)NCCc1ccc(Cl)cc1)CC2`, the Activity was 49%. For `Oc1cc2c(c(Cl)c1O)CCCN(C(=S)NCCc1ccc(Cl)cc1)C2` the value was 64%; for `Oc1ccc2c(c1Cl)CN(C(=S)NCCc1ccc(Cl)cc1)CCC2`, 46%; for `Oc1ccc2c(c1Cl)CN(C(=S)NCCc1ccc(Cl)cc1)CC2`, 47%. For `CC1Cc2c(Cl)c(O)c(O)c(Cl)c2CN1C(=S)NCCc1ccc(Cl)cc1` (stereo unspecified) the value was 31%; for `O=C(O)c1cc2c(cc1C(=O)O)CN(C(=S)NCCc1ccc(Cl)cc1)CC2`, 99%; for `Nc1ccc2c(c1)CN(C(=S)NCCc1ccc(Cl)cc1)CC2`, 79%. With `Oc1c(Cl)cc2c(c1Cl)CCCN(C(=S)NCCc1ccc(Cl)cc1)C2`, the Activity was 30%.

`Oc1c(O)c(Cl)c2c(c1Cl)CN(C(=S)NCCc1ccc(Cl)cc1)C2`: the Activity came out at 31%.

In the case of `CS(=O)(=O)Nc1ccc2c(c1)CCN(C(=S)NCCc1ccc(Cl)cc1)C2`, the Activity came out at 75%.

Take `Oc1c(O)c(Cl)c2c(c1Cl)CCN(C(=S)NCCc1ccc(Cl)cc1)C2Cc1ccccc1` (stereo unspecified): the Activity was 84%.

The record behind these values is ChEMBL document CHEMBL1144018, “SAR studies of capsazepinoid bronchodilators. Part 2: Chlorination and catechol replacement in the A-ring” (Bioorg Med Chem, 2008).
